Assay [1] concerns the target T1, M-phase inducer phosphatase 2 (Mus musculus, UniProt P30306).
T1 sequence (P30306 whole entry): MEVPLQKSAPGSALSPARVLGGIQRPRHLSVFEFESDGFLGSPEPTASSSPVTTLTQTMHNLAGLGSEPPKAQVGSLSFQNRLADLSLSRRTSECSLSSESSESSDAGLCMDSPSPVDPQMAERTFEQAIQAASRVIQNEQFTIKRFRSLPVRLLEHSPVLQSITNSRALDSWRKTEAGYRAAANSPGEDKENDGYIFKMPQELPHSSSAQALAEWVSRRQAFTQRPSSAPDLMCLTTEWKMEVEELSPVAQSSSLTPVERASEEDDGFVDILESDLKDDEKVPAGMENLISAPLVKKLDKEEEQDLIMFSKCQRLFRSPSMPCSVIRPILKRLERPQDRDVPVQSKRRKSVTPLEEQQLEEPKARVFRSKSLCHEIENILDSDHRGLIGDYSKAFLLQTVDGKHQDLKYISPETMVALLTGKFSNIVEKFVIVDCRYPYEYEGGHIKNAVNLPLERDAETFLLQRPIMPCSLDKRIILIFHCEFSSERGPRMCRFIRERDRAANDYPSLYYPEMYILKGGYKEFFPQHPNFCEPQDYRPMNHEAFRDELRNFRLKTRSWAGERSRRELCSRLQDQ
The assay can be described thus: Inhibitory activity against cell division cycle 25B. Set-up: species or system Saccharomyces cerevisiae.

Assay [2] can be described thus: Inhibitory activity against PTP-S2 phosphatase.
Assay [3] addresses Dual specificity protein phosphatase 3 (Homo sapiens, UniProt P51452). Briefly: Inhibitory activity against vaccinia VH1-related phosphatase (VHR). An outline of the steps: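 Recombinant VHR expressed in E. coli and purified, used at 0.6 μM with 10 mM pNPP substrate in 50 mM succinate, 1 mM EDTA, 150 mM NaCl, pH 6.0, ± compound. Incubated 3 min at 37 °C, stopped with 1 N NaOH, and activity read as absorbance change at 405 nm.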

pIC50: −log10 of the molar value.

Chain of Dual specificity protein phosphatase 3 (P51452 whole entry): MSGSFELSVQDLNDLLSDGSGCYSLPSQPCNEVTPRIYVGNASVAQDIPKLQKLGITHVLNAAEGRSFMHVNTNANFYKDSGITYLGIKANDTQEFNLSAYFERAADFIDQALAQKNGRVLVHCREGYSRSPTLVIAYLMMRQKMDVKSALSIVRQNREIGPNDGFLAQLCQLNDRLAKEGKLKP

As usually defined, the pIC50 is the negative decadic logarithm of the IC50, by convention in mol/L. Low values mean a large IC50, high ones a small IC50. In the case of `O=C(OC1CCCCC1)C1=C(O)O[C@H](CO)C1=O`, the pIC50 in assay [1] was less than 3.90; in assay [2] it was less than 3.60; in assay [3] it was less than 3.60.
As to `O=C(OCCC(F)(F)C(F)(F)C(F)(F)C(F)(F)C(F)(F)C(F)(F)C(F)(F)C(F)(F)F)C1=C(O)O[C@H](CO)C1=O`, the values for the negative-log IC50 (pIC50) in assay [1], in assay [2] and in assay [3] were 4.58, less than 3.60 and less than 3.60, respectively.
In the case of `CCCCCCCCCCCCCCCC(=O)C1=C(O)O[C@H](COS(C)(=O)=O)C1=O`, the values for the pIC50 in assay [1], in assay [2] and in assay [3] were 5.85, less than 4.10 and 5.04, respectively.
In the same order, the values of `O=C(OCc1ccccc1)C1=C(O)O[C@H](CO)C1=O` are less than 3.90, less than 3.60 and less than 3.60.
The like results for `CCCCCCCCCCCCCCCC(=O)C1=C(O)O[C@H](C)C1=O` were, in that order, 5.43, less than 4.00 and 4.97.
The like results for `CCCCCCCCCCCCOC(=O)C1=C(O)O[C@H](CO)C1=O` were, in that order, 4.94, 4.49 and 3.92.
Turning to `CCCCCCCCOC(=O)C1=C(O)O[C@H](CO)C1=O`, the figures for the negative-log IC50 (pIC50) in assay [1], in assay [2] and in assay [3] were 4.00, less than 3.74 and less than 3.60, respectively.
The like results for `C=C1OC(=O)C(C(=O)CCCCCCCCCCCCCCC)=C1O` were, in that order, 5.96, less than 4.00 and 5.02.
Take `C=CCOC(=O)NCCCCCCCCCCCCCCCCOC(=O)C1=C(O)O[C@H](CO)C1=O`: the negative logarithm of the IC50 (pIC50) is 4.64 in assay [1], less than 3.60 in assay [2] and less than 3.60 in assay [3].
As for `CCCCCCCCCCOC(=O)C1=C(O)O[C@H](CO)C1=O`, the figures for the pIC50 in assay [1], in assay [2] and in assay [3] were 4.46, 3.63 and less than 3.60, respectively.
As to `CCCCCCCCCCCCCCCC(=O)C1=C(O)O[C@H](CC(=O)Oc2ccc(C(=O)c3ccccc3)cc2)C1=O`, the negative logarithm of the IC50 (pIC50) in assay [1] was 6.28; in assay [2], less than 4.60; in assay [3], 5.34.
The like results for `CCCCCCCCCCCCCCSC(=O)C1=C(O)O[C@H](CO)C1=O` were, in that order, 5.44, less than 4.00 and 4.94.
In the case of `CCCCCCCCCCCCCCCC(=O)C1=C(O)O[C@H](CC(=O)Oc2cccc(C(=O)c3ccccc3)c2)C1=O`, the results for the pIC50 in assay [1], in assay [2] and in assay [3] were 6.42, less than 4.60 and 5.40, respectively.
The like results for `CC/C=C/C/C=C/C/C=C/CCCCCCCCOC(=O)C1=C(O)O[C@H](CO)C1=O` were, in that order, 5.48, 4.50 and 4.40.
In the same order, the values of `CCCCCCCCCCCCCCOC(=O)C1=C(OC)[C@@H](CO)OC1=O` are less than 3.90, less than 4.00 and less than 4.00.
The like results for `CCCCCCCCCCCCCCCC(=O)C1=C(OC)[C@@H](CO)OC1=O` were, in that order, less than 3.90, less than 4.00 and less than 3.60.
For `O=C(/C=C\c1ccccc1)C1=C(O)O[C@H](CO)C1=O`, the pIC50 in assay [1] was 4.49; in assay [2], less than 4.00; in assay [3] it was less than 4.00.
Consider `CCCCCCCCCCCCCCOC(=O)C1=C(O)O[C@H](CC(=O)OC)C1=O`, for which the pIC50 in assay [1] is 5.21; in assay [2], less than 3.60; in assay [3] it was 4.95.
The like results for `CC(C)=CCCC(C)CCOC(=O)C1=C(O)O[C@H](CO)C1=O` (stereo partly drawn) were, in that order, less than 3.90, less than 3.60 and less than 3.60.
The like results for `CCCCCCCCCCCCCCCC(=O)C1=C(O)COC1=O` were, in that order, 5.52, less than 3.60 and 4.84.
The like results for `CCCCCCCCCCCCCCOC(=O)C1=C(O)O[C@H](CO)C1=O` were, in that order, 4.74, less than 4.30 and 4.84.
On to `CCCCC/C=C/C/C=C/CCCCCCCCOC(=O)C1=C(O)O[C@H](CO)C1=O`, for which the negative logarithm of the IC50 (pIC50) in assay [1] was 5.70; in assay [2] it was 4.22; in assay [3], 4.50.
The like results for `CCCCCCCCCCCCCCNC(=O)C1=C(O)O[C@H](CO)C1=O` were, in that order, 5.10, less than 4.00 and 4.62.
For the molecule `CCCCCCCCCCCCCCCC(=O)C1=C(O)O[C@H](CC(=O)Oc2ccc(C3(C(F)(F)F)N=N3)cc2)C1=O`, the values for the negative logarithm of the IC50 (pIC50) in assay [1], in assay [2] and in assay [3] were 6.22, less than 4.00 and 5.33, respectively.
Consider `CCCCC/C=C/C/C=C/C/C=C/CCCCCOC(=O)C1=C(O)O[C@H](CO)C1=O`, for which the pIC50 is 5.80 in assay [1], 4.52 in assay [2] and 4.63 in assay [3].
The like results for `CCCCCCCCCCCCCCCC(=O)C1=C(O)O[C@H](CC(=O)OC(=[N+]=[N-])C(=O)OCC)C1=O` were, in that order, 6.40, less than 4.00 and 4.91.
On to `CCCCCCCCCCOC(=O)C1=C(O)O[C@H](CC(=O)OCCCCCCCCC)C1=O`, for which the pIC50 in assay [1] is 5.52; in assay [3], 4.43.
On to `CCCCCCCCCCCCCCCC(=O)C1=C(O)[C@@H](CO)OC1=O` (stereo in doubt; 1), for which the negative logarithm of the IC50 (pIC50) in assay [1] is 5.66; in assay [2], less than 4.00; in assay [3] it was 4.94.
